SUMO1-SIM PPI: SUMO1-SIM interaction modulation. AID 602429. 360,000 tested, 0.33% active. SUMO1 binding to a labelled peptide, TR-FRET, 1 h. inhibition, % at 20 µM; in the data active means inhibition above about 37%
Target sequence (P63165 whole entry, looked up): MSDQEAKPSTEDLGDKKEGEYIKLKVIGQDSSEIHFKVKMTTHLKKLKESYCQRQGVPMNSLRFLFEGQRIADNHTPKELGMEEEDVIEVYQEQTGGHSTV
STEP block: STEP (human) phosphatase inhibition. P54829. recombinant STEP, OMFP fluorogenic substrate, fluorescence. inhibition, % at 20 µM. 360,000 tested, 0.25% active;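 active means inhibition at 20 µM, scaled per plate between control wells, above about 37%, limit read from the data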;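 further: 0% = DMSO with enzyme and substrate and 100% = substrate only without enzyme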
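System: STEP phosphatase, cell-free reaction; Buffer or medium: Bis-Tris pH 6.0 buffer with DTT, detergent; Incubation: 20 min at room temperature, dark; Measured by: fluorescence, 480/540 nm.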
LMPTP inh: LMPTP (human) inhibition. P24666. recombinant LMPTP-A, OMFP fluorogenic substrate, fluorescence intensity. inhibition, % at 20 µM. 360,000 tested, 0.22% active. AID 651560;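 active means compounds that cut the enzyme signal by at least half of the control window in the single-dose screen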;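 further: plate controls were DMSO wells with enzyme plus substrate for no effect and substrate without enzyme for full effect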
Target sequence (P24666 whole entry, looked up): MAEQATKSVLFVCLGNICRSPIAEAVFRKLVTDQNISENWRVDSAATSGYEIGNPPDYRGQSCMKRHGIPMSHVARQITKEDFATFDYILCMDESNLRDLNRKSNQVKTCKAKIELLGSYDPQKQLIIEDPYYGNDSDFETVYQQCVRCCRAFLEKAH
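Material: LMPTP-A; amount: 0.625 nM enzyme; doses: single 20 µM dose; times: reaction 50 min, room temperature, dark; technique: fluorescence intensity of OMFP turnover product; benchmarks: no-enzyme and uninhibited controls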
DNMT1 block: DNMT1 (human) enzyme inhibition. DNMT1 molecular beacon, Hinp1I cleavage, fluorescence. inhibition (reported as % activation of signal), % at 10 µM. 360,000 tested, 0.83% active. AID 588458; in the data active means inhibition above about 50%
Scp-1 inhibitor: Scp-1 (human) phosphatase inhibition; Q9GZU7; Recombinant Scp1, phosphopeptide, malachite green phosphate absorbance; inhibition, % at 20 µM; 340,000 tested, 0.88% active;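 active means inhibition above about 50% at 20 µM, limit read from the data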;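 further: plate controls were DMSO wells with enzyme for no effect and wells lacking enzyme for full effect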
Target sequence (Q9GZU7 76-261 limits assumed): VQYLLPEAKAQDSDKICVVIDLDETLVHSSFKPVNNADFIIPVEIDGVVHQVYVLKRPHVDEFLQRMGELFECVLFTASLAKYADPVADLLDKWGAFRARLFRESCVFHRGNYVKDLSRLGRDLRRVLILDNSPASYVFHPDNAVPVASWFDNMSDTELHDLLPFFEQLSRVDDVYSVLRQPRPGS
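Test system: SCP-1 phosphatase catalytic domain, residues 76-261; measured by: colorimetric phosphate reagent with accelerator and stabiliser, absorbance at 630 nm; timing: enzyme reaction 45 min at room temperature, colour 5 min, stabilisation 30 min; also added: Phosphorylated 17-residue peptide substrate; compound dosing: one concentration, 20 µM, with 1.0% DMSO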
STEP inh conf: confirmation of human STEP phosphatase inhibitors; shares compounds with STEP block; inhibition, % at 20 µM; 520 tested, 32% active; recombinant STEP, OMFP fluorogenic substrate, fluorescence; call rule not given here;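 further: 0% = enzyme with substrate plus DMSO and 100% = substrate without enzyme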
* hit, by the source's call; . = no result given. A selection: hits, their analogues and other compounds. The true share with any hit is near 1.7%.

SMILES	SUMO1-SIM PPI	STEP block	LMPTP inh	DNMT1 block	Scp-1 inhibitor	STEP inh conf
Cc1cc(C)c(NC(=S)NCC2CCN(C(C)c3ccccc3)C2)c(C)c1 (centres undefined)	1	95*	1	-5	-8	83*
CCN1/C(=C\C(=S)Nc2ccccc2)Sc2ccccc21	-10	-2	1	-4	-3	.
Cc1ccc(S(=O)(=O)N2Cc3ccccc3CC2C(=O)NC(C)(C)C)cc1 (centres undefined)	2	0	-2	-3	1	.
c1ccc(-c2csc3ncnc(NCCCN4CCOCC4)c23)cc1	3	-1	0	-3	0	.
CCOC(=O)c1cc(-c2cc3ccccc3o2)nc2c1c(=O)[nH]c(=O)n2CCOC	-4	1	-1	8	-3	.
OCCN1CCN(C(=S)c2ccc(Cl)c(Cl)c2)CC1	3	90*	0	-2	-6	60*
O=S(=O)(c1cc(F)ccc1F)N1CCN2CCCC2C1 (centres undefined)	0	-1	-1	-1	-4	.
N#CC1=C(c2ccccc2)/C(=C/c2ccccc2)OC1=O	6	4	0	19	-7	.
CC(OC(=O)c1cccc(S(=O)(=O)Nc2cccc(C(F)(F)F)c2)c1)C(=O)Nc1ccc2c(c1)OCCO2 (centres undefined)	7	61*	3	-17	-10	19
CCc1ccc(-c2nc(SCC(=O)N3CCOCC3)n[nH]2)cc1	2	12	-1	0	1	.
O=C1NC(=Nc2cccnc2)S/C1=C\c1cccc(F)c1	-14	57*	-1	-1	10	6
COc1ccc(NC(=S)NCCCN2CCCC2)cc1Cl	-7	90*	-2	0	-17	41*
Cc1nc(NC(N)=S)sc1C(=O)Nc1ccccc1	0	50*	11	1	3	16
COc1cccc(-c2cc(C(=O)Nc3nc4ccccc4s3)c3ccccc3n2)c1	-4	71*	3	-8	10	41*
Cn1c(SCC(=O)N2CCCC2)nc2cccnc21	0	52*	1	2	-6	1
CC(C(=O)Nc1ccccc1Br)N1c2cccc3cccc(c23)S1(=O)=O (centres undefined)	-8	1	2	-2	-10	.
Cc1csc(=O)n1CCC(=O)OCC(=O)NNC(=O)c1ccc(Cl)cc1	3	49*	0	-4	4	2
CCOc1cc(NC(=O)C2CC2)c(OCC)cc1NC(=O)CCn1nnc2ccccc21	-1	63*	0	11	32	-10
CCN1CCN(C(=S)c2ccc(O)cc2)CC1	5	88*	0	0	2	49*
CC(C)CC(=O)Nc1ncc([N+](=O)[O-])s1	-12	2	7	5	-6	.
C=C(Cl)COc1ccc2c(CC)cc(=O)oc2c1	0	-1	1	5	-8	.
COc1cccc(C2CC3(CC(C)(C)NC(=S)N3)Oc3cc(O)ccc32)c1 (centres undefined)	2	112*	1	9	-1	-5
CC1(C)CC(N2CCCC2)=CC(=[N+]2CCCCCC2)C1	0	0	-1	2	19	.
CCOC(=O)C1=NOC2(C1)C(=O)Nc1ccc(OC)cc12 (centres undefined)	-2	.	-1	.	.	.
Cc1ccc(NC(=O)C(c2ccccc2)N2CCN(CC(=O)N3CCOCC3)CC2)cc1Cl (centres undefined)	0	46*	7	23	48	-10
SMILES	SUMO1-SIM PPI	STEP block	LMPTP inh	DNMT1 block	Scp-1 inhibitor	STEP inh conf
CCCCCCCCc1nc(SC(C)C(=O)O)n[nH]1 (centres undefined)	1	1	-2	-3	-4	.
CN(C)c1ccc(C(=S)N2CCN(Cc3ccccc3)CC2)cc1	-1	85*	1	-1	-7	39*
CC1CC(C)CN(C(=O)CNC(=O)c2ccc3ccccc3c2)C1 (centres undefined)	-9	0	1	4	-13	.
O=C1CCCN1CCCNC(=S)Nc1ccc(F)cc1	1	43*	-1	2	6	2
COc1ccc(CNC(=O)C(C)OC(=O)C23CC4CC(CC(O)(C4)C2)C3)cc1 (centres undefined)	2	97*	-1	0	-5	-3
CCOc1ccccc1-c1noc(CCC(=O)NC2CCCCC2)n1	-1	92*	1	-1	-1	-1
COc1ccc(NC(=S)N2CCN(c3ncccn3)CC2)c(OC)c1	1	85*	-1	-1	-11	27
CN(C)c1ccc(NC(=O)CSc2nnc(-c3ccco3)c(-c3ccco3)n2)cc1	-8	4	27	-8	-3	.
CC(C)(C)C(=O)Nc1ccc(C(=O)Nc2cc(NC(=O)c3ccc(NC(=O)C(C)(C)C)cc3)cc(C(=O)O)c2)cc1	3	2	-1	3	0	.
CN(CC(=O)Nc1ccc(F)cc1)C(=O)c1ccc(OCc2ccccc2)cc1	13	0	1	10	16	.
CCOC(=O)C1=C(c2ccccc2)N=c2s/c(=C\c3cc(OC)c(OC)c(OC)c3)c(=O)n2C1c1cccs1 (centres undefined)	14	2	1	1	-8	.
CC1CCN(c2c([N+](=O)[O-])c(=O)oc3ccccc23)CC1	0	53*	-1	1	-8	1
Cc1cc(C(=O)N/N=C/c2ccc(-c3cccc([N+](=O)[O-])c3)o2)n[nH]1	-16	-2	1	13	-8	.
Cc1ccc(NC(=O)CCn2c(=S)oc3ccccc32)cc1F	11	48*	36	42	25	38*
c1ccc(-c2nn3c(-c4ccco4)nnc3s2)nc1	17	6	1	0	4	.
Cc1ccc(N2CC(C(=O)Nc3ccccc3OC(F)F)CC2=O)cc1 (centres undefined)	5	2	-1	4	-6	.
CCc1ccc(N2CC(C(=O)NC3CCCCC3C)CC2=O)cc1 (centres undefined)	2	-3	0	-1	0	.
CC1(C)Cc2c(sc(NC(=O)C(=O)NCCCN3CCOCC3)c2C(N)=O)CO1	-5	40*	-2	1	-4	13
C=CCn1c(SCC(=O)NCc2ccco2)nc2ccccc2c1=O	0	3	0	0	-1	.
